# Measurements published in ChEMBL document CHEMBL1122115, “Antimalarials. 13. 5-Alkoxy analogues of 4-methylprimaquine” (1982).
# Tests used:
# Assay type in all cases: functional
# [1] = test system: Mus musculus; assay: Antimalarial activity against Plasmodium berghei in mice (Mus musculus) at 640 mg/kg dose administered subcutaneously; toxic; settings: route subcutaneous
# Summary of the method: (§1)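 Primary mouse screen: groups of five mice infected with a lethal dose of P. berghei 3 days before drug administration. Drug given subcutaneously, routinely in sesame or peanut oil. Mean survival time compared with infected untreated controls; extension in survival time (ΔMST) taken as antimalarial activity.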
# [2] = test system: Plasmodium cynomolgi; assay: Radio curative antimalarial activity against Plasmodium cynomolgi in Rhesus monkey at 0.25 mg/kg (base/day) peroral dose; cured 0 of 3; settings: route oral
# [3] = test system: Mus musculus; assay: Antimalarial activity against Plasmodium berghei in mice (Mus musculus) at 40 mg/kg dose administered subcutaneously; active; settings: route subcutaneous; summary of the method: as §1
# [4] = test system: Mus musculus; assay: Antimalarial activity against Plasmodium berghei in mice (Mus musculus) at 5 mg/kg dose administered subcutaneously; active; settings: route subcutaneous; summary of the method: as §1
# [5] = test system: Mus musculus; assay: Antimalarial activity against Plasmodium berghei in mice (Mus musculus) at 10 mg/kg dose administered subcutaneously; active; settings: route subcutaneous; summary of the method: as §1
# [6] = test system: Mus musculus; assay: Antimalarial activity against Plasmodium berghei in mice (Mus musculus) at 20 mg/kg dose administered subcutaneously; active; settings: route subcutaneous; summary of the method: as §1
# [7] = test system: Mus musculus; assay: Antimalarial activity against Plasmodium berghei in mice (Mus musculus) at 160 mg/kg dose administered subcutaneously; toxic; settings: route subcutaneous; summary of the method: as §1
# [8] = test system: Plasmodium cynomolgi; assay: Radio curative antimalarial activity against Plasmodium cynomolgi in rhesus monkey at 0.75 mg/kg (base/day) peroral dose; cured 0 of 3; settings: route oral
# [9] = test system: Plasmodium cynomolgi; assay: Radio curative antimalarial activity against Plasmodium cynomolgi in rhesus monkey at 0.25 mg/kg (base/day) peroral dose; cured 0 of 3; settings: route oral
# [10] = test system: Mus musculus; assay: Antimalarial activity against Plasmodium berghei in mice (Mus musculus) at 40 mg/kg dose administered subcutaneously; toxic; settings: route subcutaneous; summary of the method: as §1
# [11] = test system: Plasmodium cynomolgi; assay: Radio curative antimalarial activity against Plasmodium cynomolgi in rhesus monkey at 0.75 mg/kg (base/day) peroral dose;cured 3 of 5; settings: route oral
# [12] = test system: Mus musculus; assay: Antimalarial activity against Plasmodium berghei in mice (Mus musculus) at 20 mg/kg dose administered subcutaneously; settings: route subcutaneous; summary of the method: as §1
# [13] = test system: Mus musculus; assay: Antimalarial activity against Plasmodium berghei in mice (Mus musculus) at 40 mg/kg dose administered subcutaneously; active/3 toxic; settings: route subcutaneous; summary of the method: as §1
# [14] = test system: Plasmodium cynomolgi; assay: Radio curative antimalarial activity against Plasmodium cynomolgi in rhesus monkey at 0.25 mg/kg (base/day) peroral dose; cured 2 of 4; settings: route oral
# [15] = test system: Plasmodium cynomolgi; assay: Radio curative antimalarial activity against Plasmodium cynomolgi in rhesus monkey at 0.5 mg/kg (base/day) peroral dose; cured 1 of 1; settings: route oral
# [16] = test system: Plasmodium cynomolgi; assay: Radio curative antimalarial activity against Plasmodium cynomolgi in rhesus monkey at 0.25 mg/kg (base/day) peroral dose; cured 5 of 6; settings: route oral
# [17] = test system: Mus musculus; assay: Antimalarial activity against Plasmodium berghei in mice (Mus musculus) at 20 mg/kg dose administered subcutaneously; active/3 toxic; settings: route subcutaneous; summary of the method: as §1
# [18] = test system: Mus musculus; assay: Antimalarial activity against Plasmodium berghei in mice (Mus musculus) at 320 mg/kg dose administered subcutaneously; active/3 toxic; settings: route subcutaneous; summary of the method: as §1
# [19] = test system: Mus musculus; assay: Antimalarial activity against Plasmodium berghei in mice (Mus musculus) at 160 mg/kg dose administered subcutaneously; active; settings: route subcutaneous; summary of the method: as §1
# [20] = test system: Mus musculus; assay: Antimalarial activity against Plasmodium berghei in mice (Mus musculus) at 40 mg/kg dose administered subcutaneously; settings: route subcutaneous; summary of the method: as §1
# [21] = test system: Mus musculus; assay: Antimalarial activity against Plasmodium berghei in mice (Mus musculus) at 80 mg/kg dose administered subcutaneously; settings: route subcutaneous; summary of the method: as §1
# [22] = test system: Plasmodium cynomolgi; assay: Radio curative antimalarial activity against Plasmodium cynomolgi in rhesus monkey at 0.75 mg/kg (base/day) peroral dose; cured 0 of 2; settings: route oral
# [23] = test system: Plasmodium cynomolgi; assay: Radio curative antimalarial activity against Plasmodium cynomolgi in rhesus monkey at 0.25 mg/kg (base/day) peroral dose; cured 0 of 2; settings: route oral
# [24] = test system: Mus musculus; assay: Antimalarial activity against Plasmodium berghei in mice (Mus musculus) at 160 mg/kg dose administered subcutaneously; settings: route subcutaneous; summary of the method: as §1
# [25] = test system: Mus musculus; assay: Antimalarial activity against Plasmodium berghei in mice (Mus musculus) at 640 mg/kg dose administered subcutaneously; settings: route subcutaneous; summary of the method: as §1
# [26] = test system: Mus musculus; assay: Antimalarial activity against Plasmodium berghei in mice (Mus musculus) at 40 mg/kg dose administered subcutaneously; cure/1 toxic; settings: route subcutaneous; summary of the method: as §1
# [27] = test system: Plasmodium cynomolgi; assay: Radio curative antimalarial activity against Plasmodium cynomolgi in rhesus monkey at 0.25 mg/kg (base/day) peroral dose; cured 1 of 4; settings: route oral
# [28] = test system: Mus musculus; assay: Antimalarial activity against Plasmodium berghei in mice (Mus musculus) at 20 mg/kg dose administered subcutaneously; cure and active at 1.25 mg/kg; summary of the method: as §1
# [29] = test system: Plasmodium cynomolgi; assay: Radio curative antimalarial activity against Plasmodium cynomolgi in rhesus monkey at 0.75 mg/kg (base/day) peroral dose; cured 3 of 3; settings: route oral
# [30] = test system: Mus musculus; assay: Antimalarial activity against Plasmodium berghei in mice (Mus musculus) at 640 mg/kg dose administered subcutaneously; cure/1toxic; settings: route subcutaneous; summary of the method: as §1
# [31] = test system: Mus musculus; assay: Antimalarial activity against Plasmodium berghei in mice (Mus musculus) at 320 mg/kg dose administered subcutaneously; active; settings: route subcutaneous; summary of the method: as §1
# [32] = test system: Plasmodium cynomolgi; assay: Radio curative antimalarial activity against Plasmodium cynomolgi in rhesus monkey at 0.5 mg/kg (base/day) peroral dose; cured 13 of 14; settings: route oral
# [33] = test system: Plasmodium cynomolgi; assay: Radio curative antimalarial activity against Plasmodium cynomolgi in rhesus monkey at 0.75 mg/kg (base/day) peroral dose; cured 1 of 1; settings: route oral
# [34] = test system: Plasmodium cynomolgi; assay: Radio curative antimalarial activity against Plasmodium cynomolgi in rhesus monkey at 0.25 mg/kg (base/day) peroral dose; cured 8 of 14; settings: route oral
# [35] = test system: Plasmodium cynomolgi; assay: Radio curative antimalarial activity against Plasmodium cynomolgi in rhesus monkey at 0.25 mg/kg (base/day) peroral dose; cured 2 of 2; settings: route oral
# [36] = test system: Mus musculus; assay: Antimalarial activity against Plasmodium berghei in mice (Mus musculus) at 40 mg/kg dose administered subcutaneously; active/1 toxic; settings: route subcutaneous; summary of the method: as §1
# [37] = test system: Mus musculus; assay: Antimalarial activity against Plasmodium berghei in mice (Mus musculus) at 20 mg/kg dose administered subcutaneously; active/1 toxic; settings: route subcutaneous; summary of the method: as §1
# [38] = test system: Plasmodium cynomolgi; assay: Radio curative antimalarial activity against Plasmodium cynomolgi in Rhesus monkey at 0.0625 mg/kg(base/day) peroral dose; Cured 0 of 2; settings: route oral
# [39] = test system: Plasmodium cynomolgi; assay: Radio curative antimalarial activity against Plasmodium cynomolgi in rhesus monkey at 0.25 mg/kg (base/day) peroral dose; cured 4 of 4; settings: route oral
# [40] = test system: Plasmodium cynomolgi; assay: Radio curative antimalarial activity against Plasmodium cynomolgi in rhesus monkey at 0.75 mg/kg (base/day) peroral dose; cured 4 of 5; settings: route oral
# [41] = test system: Plasmodium cynomolgi; assay: Radio curative antimalarial activity against Plasmodium cynomolgi in rhesus monkey at 0.125 mg/kg(base/day) peroral dose; Cured 6 of 10; settings: route oral
# [42] = test system: Plasmodium cynomolgi; assay: Radio curative antimalarial activity against Plasmodium cynomolgi in Rhesus monkey at 0.125 mg/kg(base/day) peroral dose; Cured 11 of 13; settings: route oral
# [43] = test system: Mus musculus; assay: Antimalarial activity against Plasmodium berghei in mice (Mus musculus) at 80 mg/kg dose administered subcutaneously; active; settings: route subcutaneous; summary of the method: as §1
# [44] = test system: Plasmodium cynomolgi; assay: Radio curative antimalarial activity against Plasmodium cynomolgi in rhesus monkey at 0.25 mg/kg (base/day) peroral dose; cured 3 of 4; settings: route oral
# [45] = test system: Mus musculus; assay: Antimalarial activity against Plasmodium berghei in mice (Mus musculus) at 160 mg/kg dose administered subcutaneously; active/1 toxic; settings: route subcutaneous; summary of the method: as §1
# [46] = test system: Mus musculus; assay: Antimalarial activity against Plasmodium berghei in mice (Mus musculus) at 320 mg/kg dose administered subcutaneously; active/4 toxic; settings: route subcutaneous; summary of the method: as §1
# [47] = test system: Plasmodium cynomolgi; assay: Radio curative antimalarial activity against Plasmodium cynomolgi in rhesus monkey at 0.0625 mg/kg(base/day) peroral dose; Cured 0 of 5; settings: route oral
# [48] = test system: Plasmodium cynomolgi; assay: Radio curative antimalarial activity against Plasmodium cynomolgi in rhesus monkey at 0.75 mg/kg (base/day) peroral dose; cured 4 of 4; settings: route oral
# [49] = test system: Plasmodium cynomolgi; assay: Radio curative antimalarial activity against Plasmodium cynomolgi in rhesus monkey at 0.5 mg/kg (base/day) peroral dose; cured 10 of 12; settings: route oral
# [50] = test system: Mus musculus; assay: Antimalarial activity against Plasmodium berghei in mice (Mus musculus) at 320 mg/kg dose administered subcutaneously; toxic; settings: route subcutaneous; summary of the method: as §1
smiles,measurement,setting,value
CCC(CCCN)Nc1cc2c(c3c(C)ccnc13)OCCO2 (stereo not given),Delta MST,[1],5 days
same,Cured animals,[2],0
same,Delta MST,[3],7.6 days
same,Delta MST,[4],7.8 days
same,Delta MST,[5],7.6 days
same,Delta MST,[6],7.2 days
same,Delta MST,[7],5 days
same,Cured animals,[8],0
Cc1ccnc2c(NC(C)CCCN)cc3c(c12)OCCO3 (stereo not given),Delta MST,[1],5 days
same,Cured animals,[9],0
same,Delta MST,[4],6.7 days
same,Delta MST,[5],8.3 days
same,Delta MST,[6],11.1 days
same,Delta MST,[7],5 days
same,Cured animals,[8],0
same,number of mice died of toxicity,[10],5 mice
COc1cc(NC(C)CCCN)c2nc(C)cc(C)c2c1OC (stereo not given),Delta MST,[1],5 days
same,Cured animals,[11],3
same,Delta MST,[12],4.9 days
same,Delta MST,[13],6.3 days
same,Delta MST,[7],5 days
same,Cured animals,[14],2
COc1cc(NCCCC(C)N)c2nccc(C)c2c1OC (stereo not given),Delta MST,[1],5 days
same,Cured animals,[15],1
same,Cured animals,[16],5
same,Delta MST,[7],5 days
same,Delta MST,[17],11.4 days
same,number of mice died of toxicity,[10],5 mice
COc1cc(NCCCC(C)N)c2ncccc2c1OC (stereo not given),Delta MST,[1],5 days
same,Delta MST,[18],9.9 days
same,Delta MST,[19],7.3 days
same,Delta MST,[20],3.1 days
same,Delta MST,[12],1.3 days
same,Delta MST,[21],5.1 days
same,Cured animals,[22],0
same,Cured animals,[23],0
CCC(CCCN)Nc1cc2c(c3c(C)ccnc13)OCO2 (stereo not given),Delta MST,[24],0.5 days
same,Cured animals,[9],0
same,Delta MST,[20],0.5 days
same,Delta MST,[25],0.9 days
same,Cured animals,[8],0
COc1cc(NC(C)CCCCN)c2nccc(C)c2c1OC (stereo not given),Delta MST,[1],5 days
same,number of mice cured,[26],1 mice
same,Cured animals,[27],1
same,Delta MST,[7],5 days
same,Delta MST,[28],3 days
same,Cured animals,[29],3
COc1cc(NC(C)CCCN)c2nccc(C)c2c1 (stereo not given),Delta MST,[30],3 days
same,Delta MST,[31],10.1 days
same,Cured animals,[32],13
same,Cured animals,[33],1
same,Delta MST,[19],9.1 days
same,Delta MST,[20],4.9 days
same,Delta MST,[12],3.1 days
same,Delta MST,[21],5.5 days
same,Cured animals,[34],8
COc1cc(NCCCCC(C)N)c2nccc(C)c2c1OC (stereo not given),Delta MST,[1],5 days
same,Cured animals,[35],2
same,Delta MST,[36],8.7 days
same,Delta MST,[37],7.5 days
same,Delta MST,[7],5 days
same,Cured animals,[29],3
Cc1ccnc2c(NC(C)CCCN)cc3c(c12)OCO3 (stereo not given),Delta MST,[24],0.1 days
same,Delta MST,[20],0.1 days
same,Delta MST,[25],0.3 days
CCC(CCCN)Nc1cc(OC)c(OC)c2c(C)ccnc12 (stereo not given),Delta MST,[1],5 days
same,Cured animals,[38],0
same,Cured animals,[39],4
same,Cured animals,[40],4
same,Delta MST,[20],0.1 days
same,Cured animals,[41],6
same,Delta MST,[7],5 days
COc1cc(NC(C)CCCN)c2nccc(C)c2c1OC (stereo not given),Delta MST,[1],5 days
same,Cured animals,[42],11
same,Delta MST,[43],8.9 days
same,Cured animals,[44],3
same,Delta MST,[45],9.9 days
same,Cured animals,[15],1
same,Delta MST,[12],5.7 days
same,Delta MST,[3],7.1 days
same,Delta MST,[46],11.9 days
same,Cured animals,[47],0
COc1cc(NC(C)CCCN)c2ncccc2c1 (stereo not given) [PRIMAQUINE],Delta MST,[1],5 days
same,Delta MST,[43],9.4 days
same,Cured animals,[48],4
same,Delta MST,[20],5 days
same,Delta MST,[7],2 days
same,Cured animals,[49],10
same,Delta MST,[50],5 days
same,Cured animals,[23],0
